# Published values pooled from the literature.
# Lines come from different studies, so protocols differ.
# Target: Serine/threonine-protein kinase Nek5 (NEK5, Homo sapiens, UniProt Q6P3R8)
# One construct used (Q6P3R8 1-708): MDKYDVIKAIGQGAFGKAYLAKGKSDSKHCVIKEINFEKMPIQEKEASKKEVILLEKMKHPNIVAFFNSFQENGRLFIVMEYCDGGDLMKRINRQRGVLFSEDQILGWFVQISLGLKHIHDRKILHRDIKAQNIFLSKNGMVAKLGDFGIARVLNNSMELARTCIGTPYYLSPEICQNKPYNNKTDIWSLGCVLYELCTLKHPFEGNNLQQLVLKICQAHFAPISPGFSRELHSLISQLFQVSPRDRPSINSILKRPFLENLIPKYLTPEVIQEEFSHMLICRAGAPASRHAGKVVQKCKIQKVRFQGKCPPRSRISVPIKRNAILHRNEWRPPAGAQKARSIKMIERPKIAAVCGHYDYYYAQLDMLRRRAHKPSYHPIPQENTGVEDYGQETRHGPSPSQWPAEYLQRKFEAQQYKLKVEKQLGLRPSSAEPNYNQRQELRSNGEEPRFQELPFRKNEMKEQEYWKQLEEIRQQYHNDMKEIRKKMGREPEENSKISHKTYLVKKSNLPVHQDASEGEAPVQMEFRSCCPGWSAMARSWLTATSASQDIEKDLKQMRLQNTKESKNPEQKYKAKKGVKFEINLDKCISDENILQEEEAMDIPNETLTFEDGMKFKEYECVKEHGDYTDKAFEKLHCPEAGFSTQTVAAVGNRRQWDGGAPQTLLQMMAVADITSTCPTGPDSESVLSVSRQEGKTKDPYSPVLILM
SMILES,assay,setting,remaining binding [%]
O=C(NCCCN1CCOCC1)c1ccc(Nc2nccc(-c3cc4ccccc4s3)n2)cc1,"binding, competition with immobilised ligand",1 µM,4.4
Cn1nc(C(F)(F)F)cc1-c1cnc(N2CCc3cc(S(=O)(=O)Nc4c(F)cc(Cl)cc4F)cc(N4CCCC4=O)c32)nc1,"cell-free assay, competition with immobilised ligand",1 µM,86
Nc1ncc2c(n1)-c1c([nH]c3ccc(C#CC4CC4)cc13)CCCC2,"binding, competition with immobilised ligand",1 µM,100
FC(F)(F)Oc1cccc(-c2cnc3ccc(-c4ccncc4)nn23)c1,"cell-free assay, competition with immobilised ligand",5 µM,74
FC(F)(F)c1ccc2c(c1)nc(-c1cccnc1)n2C1CC1,"cell-free assay, competition with immobilised ligand",1 µM,100
O=C(c1ccc(Nc2ncc(Cl)c(-c3cc4ccccc4s3)n2)cc1)N1CCC(N2CCCC2)CC1,"binding, competition with immobilised ligand",1 µM,0
c1cncc(-c2cccc(Nc3nccc(NC4CCCCC4)n3)c2)c1,"binding, competition with immobilised ligand",10 µM,49
Cc1cnc(Nc2ccc(C(=O)N3CCC(N4CCCC4)CC3)cc2)nc1-c1cc2ccccc2s1,"binding, competition with immobilised ligand",1 µM,0.1
CCOCCn1cc(C(=O)Nc2ccc(-n3nc(-c4cccnc4)cc3C(F)(F)F)cn2)ccc1=O,"cell-free assay, competition with immobilised ligand",1 µM,100
C[C@H]1CCN(c2nccc(-c3cnn4ncccc34)n2)C1,binding,1 µM,90
C[C@H](NC(=O)c1cnc2n1[C@](C)(Cc1ccc(C#N)cc1)C(=O)N2c1cc(Cl)c(F)c(Cl)c1)C(=O)NC1(c2ccccn2)CC1,"cell-free assay, competition with immobilised ligand",1 µM,100
CN(C)c1nccc(-c2cnn3ncccc23)n1,binding,1 µM,100
COc1cnc(Nc2cccc(S(N)(=O)=O)c2)nc1N1CCN(c2ccccc2)CC1,"binding, competition with immobilised ligand",1 µM,42
c1cnn2ncc(-c3ccnc(N4CCC45COC5)n3)c2c1,binding,1 µM,97
O=C(Nc1c[nH]nc1C(=O)NC1CCNCC1)c1cc(F)cc(F)c1,"binding, competition with immobilised ligand",1 µM,95
F[C@@H]1CCN(c2nccc(-c3cnn4ncccc34)n2)C1,binding,1 µM,100
C[C@@H](c1cccc(C#N)c1)n1cc(Cl)cc(C(N)=O)c1=N,"cell-free assay, competition with immobilised ligand",1 µM,100
N[C@@H]1CCN(c2nccc(-c3cnn4ncccc34)n2)C1,binding,1 µM,100
c1ccc(N2CCN(Cc3nc4ccccc4[nH]3)CC2)nc1,"binding, competition with immobilised ligand",1 µM,100
CN(CCCC(F)(F)F)c1nccc(-c2cnn3ncccc23)n1,binding,1 µM,100
C[C@@H](c1ccc(-n2cnc3c(N)ncnc32)cc1)N1CCc2nn(C)c(Cc3ccccc3)c2C1=O,"binding, competition with immobilised ligand",0.1 µM,92
